# GSK3A inh = human GSK-3 alpha kinase inhibition; P49840; ADP-Glo luminescence, 60 min; inhibition, % at 10 µM; actives 0.1% (n = 320,000); AID 2650;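 active = more than half of replicates show inhibition above 20%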;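 also: GST-tagged GSK-3 alpha with peptide substrate and 25 µM ATP; 0% = DMSO neutral wells and 100% = GW8510 positive control wells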
# CDK5 p35 inh = CDK5/p35 (human) kinase inhibition | inhibition, % at 10 µM | actives 0.01% (n = 330,000) | Q00535+Q15078 | Recombinant CDK5/p35, ADP-Glo luminescence, 60 min | AID 488839;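 active = highest replicate inhibition of at least 50% and at least 75% of replicates reaching 50%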;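 also: plate controls were DMSO neutral control for no effect and GW8510 at 10 µM for full effect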
# DYRK1A inh = blocks rat Dyrk1A kinase activity. Q63470. ADP-Glo luminescence, NFATc1 peptide. inhibition, % at 12.5 µM. actives 0.43% (n = 310,000). AID 504441; in the data active = inhibition above about 50%;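 also: plate controls were vehicle with enzyme for no effect and no enzyme for full effect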
# GSK3B inh = inhibitors of human GSK3beta kinase; P49841; GST-GSK3beta kinase, ADP-Glo luminescence, 60 min; hits give low values; activity score (negative = inhibition), % at 10 µM; actives 0.038% (n = 300,000); AID 2097;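 active = more than half of replicate wells score below -50%, meaning over 50% inhibition versus plate controls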;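 also: 0% = median DMSO wells and -100% = median GW8510 positive control wells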
#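 Assay system: GST-fused GSK3beta enzyme, cell-free / Medium: Tris pH 7.5 buffer with MgCl2, DTT, BSA, heparin / Also added: peptide substrate plus 25 µM ATP (final) / Compound: 10 µM single point / Timing: kinase reaction with compound 60 min at room temperature / Detection: ADP-Glo luminescence / Benchmarks: DMSO neutral wells and GW8510 at 20 µM as positive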
# STK33 inh = blocks human STK33 kinase activity. AID 2661. inhibition, % at 10 µM. actives 0.073% (n = 320,000). Q9BYT3. purified STK33, MBP phosphorylation, ADP-Glo luminescence;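 active = inhibition at or above 25%, using the most active replicate where run in duplicate; inactive = inhibition below 25%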
# Target sequence (Q9BYT3 whole entry, looked up): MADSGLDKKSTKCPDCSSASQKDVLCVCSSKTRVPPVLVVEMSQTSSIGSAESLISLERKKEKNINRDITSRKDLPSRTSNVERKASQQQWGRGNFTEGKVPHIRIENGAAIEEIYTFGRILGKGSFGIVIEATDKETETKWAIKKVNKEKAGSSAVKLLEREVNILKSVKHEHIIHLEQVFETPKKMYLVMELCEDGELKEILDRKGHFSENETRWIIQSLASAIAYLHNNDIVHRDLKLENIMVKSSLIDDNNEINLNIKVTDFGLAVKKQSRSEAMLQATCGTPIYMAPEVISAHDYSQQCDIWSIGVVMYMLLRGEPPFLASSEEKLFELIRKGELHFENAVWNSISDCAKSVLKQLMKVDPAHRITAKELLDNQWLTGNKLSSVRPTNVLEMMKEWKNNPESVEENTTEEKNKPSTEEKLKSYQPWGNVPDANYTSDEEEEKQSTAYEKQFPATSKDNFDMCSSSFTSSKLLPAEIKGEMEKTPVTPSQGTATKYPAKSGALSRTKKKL
# Dyrk1A artifact = interferes with ADP-Glo luciferase readout without Dyrk1A; ADP-Glo luciferase artifact assay, no Dyrk1A, luminescence; shares compounds with DYRK1A inh; AC50, µM (doses to about 12 µM), for the others: top-dose activity change, negative = inhibition; 1,300 tested, under 10 active;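 active = fitted half-maximal dose AC50 no more than ten times the top valid tested dose, with luminescence dropping as dose rises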
# Active calls of the source: *; · = no result shown. The sample as a whole holds a higher share of hits than the screen did.
SMILES,GSK3A inh,CDK5 p35 inh,DYRK1A inh,GSK3B inh,STK33 inh,Dyrk1A artifact
CNc1nc2c(N)ncnc2n1[C@H]1O[C@@H](CO)[C@H](O)[C@@H]1O,1,13,91*,-6,3,8%
Oc1c(Br)cc(/C=N/n2c(-c3ccccc3)n[nH]c2=S)cc1Br,5,2,1,-2,-12,·
O=C(Nc1ccc(Cl)cc1)c1csc(-c2ccncc2)n1,-1,4,51*,-4,2,11%
Cc1ccc(S(=O)(=O)/N=C2\C=C(NS(=O)(=O)c3ccccc3)C(=O)c3ccccc32)c(C)c1,·,4,7,·,·,·
CCOC(=O)c1ccc(NC(=O)c2cccc(S(=O)(=O)N3c4ccccc4CC3C)c2)s1 (stereo not drawn),0,-2,-2,-1,0,·
COc1cc(C(C)=O)ccc1Oc1ncnc2c1cnn2-c1ccc(C)c(C)c1,·,-1,-8,-2,·,·
O=C(Cc1c(F)cccc1Cl)Nc1nc2ccccc2s1,0,2,51*,0,5,6%
COc1ccc2c(c1)CCc1cn[nH]c1-2,0,2,51*,-2,0,7%
O=C(CCSc1nnc2scc(-c3ccccc3)n12)NCc1ccc2c(c1)OCO2,-3,1,1,-1,0,·
Cc1ccccc1NC(=O)C1CCCN1S(=O)(=O)c1ccc2c(c1)n(C)c(=O)c(=O)n2C (stereo not drawn),1,0,58*,3,-3,6%
O=C1C(=O)c2ccccc2C(O)=C1CC=C(Cl)Cl,·,-1,66*,·,·,8%
CC(C)(NS(=O)(=O)OCC(Cl)(Cl)Cl)c1ccccc1,-2,0,9,1,-1,·
CCC(Oc1ccccc1)C(=O)Nc1ncc([N+](=O)[O-])s1 (stereo not drawn),-4,0,1,3,0,·
COc1cc2cnc(-c3ccccc3)c(-c3ccc([N+](=O)[O-])cc3)c2cc1OC,-3,1,51*,·,0,9%
CC1CCCN(C(=O)CCCC(=O)N2CCCC(C)C2)C1 (stereo not drawn),3,3,-4,4,0,·
O=c1cc(-c2ccc(O)cc2)oc2c1ccc1ccccc12,-3,-3,·,·,-2,·
O=C(NN1C(=O)/C(=C\c2ccc(O)c([N+](=O)[O-])c2)SC1=S)c1ccccc1Cl,-5,1,79*,6,0,5%
O=C(Nc1nc(-c2ccc3c(c2)OCCO3)cs1)c1ccco1,1,0,73*,-2,1,6%
COc1ccc(CCCc2nnc(SCC(=O)Nc3cc(C)c(C)cc3Br)o2)cc1,1,0,1,0,7,·
CCOc1ccc(C)cc1S(=O)(=O)n1nc(C)cc1C,-1,-6,3,2,-1,·
CCCCCCCCCCOC(=O)Cn1c(COc2ccccc2)[n+](C)c2ccccc21,23,1,-1,-19,11,·
CCCc1nc2c(=O)n(C)c(=O)nc-2n(C)n1,·,0,65*,·,·,6%
COc1ccc2c(c1O)C(=O)c1ccccc1C2=O,-1,·,·,5,0,·
CC(C)NC(=O)Nc1cccc2c1O[C@H](CN(C)C(=O)NC1CCCCC1)[C@H](C)CN([C@H](C)CO)C2=O,2,-1,51*,·,-1,9%
O=C1NC(=O)/C(=C\c2ccc(O)cc2O)S1,24,4,85*,-13,36*,8%
SMILES,GSK3A inh,CDK5 p35 inh,DYRK1A inh,GSK3B inh,STK33 inh,Dyrk1A artifact
Nc1nc(Nc2ccccc2)sc1C(=O)c1ccccc1,92*,82*,81*,-71*,12,8%
COc1cc(C(C)=O)ccc1Oc1ncnc2c1cnn2-c1ccccc1,-1,-3,62*,2,1,8%
CC(Sc1nc2ccccc2c(=O)n1CC1CCCO1)C(=O)NC(C)c1ccccc1 (stereo not drawn),-2,1,10,1,0,·
Oc1[nH]c2ccc(Br)cc2c1N=NC(=S)N1CCOCC1,3,2,63*,-9,3,9%
C=CCSc1nnc2c(n1)OC(c1ccccn1)N(C(C)=O)c1ccccc1-2 (stereo not drawn),-2,-1,4,-1,-1,·
COC(=O)c1ccc(C23CC4(C2)[C@H](CN(Cc2ccc(C(F)(F)F)cc2)[C@@H]4c2ccccc2)C3c2ccccc2)cc1 (stereo partly drawn),-2,0,0,1,-1,·
O=C(/C=C/c1ccccc1)Nc1nc(-c2ccncc2)cs1,-9,-1,72*,·,-1,8%
CCN(c1ccccc1)S(=O)(=O)c1cc([N+](=O)[O-])ccc1N,-1,1,2,-1,0,·
C[C@@H]1O[C@@H](OC[C@H]2O[C@@H](Oc3c(-c4ccc(O)c(O)c4)oc4cc(O)cc(O)c4c3=O)[C@H](O)[C@@H](O)[C@@H]2O)[C@H](O)[C@H](O)[C@H]1O,27,0,77*,-32,1,10%
CCN1C=CC(=C2C(=O)c3ccccc3C2=O)C=C1,3,7,57*,-5,28*,3%
N#Cc1ccc(CSc2nnc(NC(=O)CCc3nc4ccccc4c(=O)[nH]3)s2)cc1,-1,-1,-2,3,-1,·
c1ccc2c(c1)CCN(c1ncnc3nc[nH]c13)C2,21,-1,-3,2,2,·
CCC(=O)Nc1nc(-c2ccc3c(c2)OCCO3)cs1,-2,-4,52*,2,1,11%
COCCCN(C(C)=O)c1nc(-c2ccc(OC)cc2)cs1,0,-3,76*,-4,-1,7%
Cc1ccc(OCC(=O)Sc2ccc(C)cc2)cc1,11,1,8,-2,2,·
NC(=O)c1cc(Br)cc2c3c([nH]c12)CCCC3,36,1,55*,3,9,7%
COc1ccc(NC(=O)CN(c2c(C)cccc2C)S(C)(=O)=O)cc1,-2,-4,·,4,0,·
CCCc1nc2c([nH]1)c(=O)n(C)c(=O)n2C,9,0,6,0,0,·
CCOC(=O)C1=C(CS(=O)(=O)c2ccc(Cl)cc2)NC(=O)NC1c1ccc(O)c(OC)c1 (stereo not drawn),0,1,4,0,-1,·
Cn1c(C(=O)NCC2CCCO2)cc2c(=O)n(C)c3ccccc3c21 (stereo not drawn),0,1,55*,-3,2,10%
CCOC(=O)C1(Cc2ccc(OC)cc2)CCN(C(=O)c2sc(C)nc2C)CC1,0,0,-23,-3,1,·
Cc1nc2ccc3[nH]snc3c2n1,15,4,55*,-11,5,7%
C=CCSC1=NC(=O)/C(=C/c2cccs2)S1,9,0,76*,·,-1,8%
O=C(COCc1cc(-c2cccs2)on1)NC1CCCCC1,-3,-1,2,-1,-1,·
N#CCC(N)=C(C#N)C#N,10,0,69*,-3,2,8%
COc1ccc2c(c1)CCc1cc(C(=O)O)sc1-2,-7,-3,55*,1,5,7%

# Compound activity as filed in PubChem BioAssay.
